PG9 binder: binders of HIV-1 gp120 antibody PG9, primary screen, biochemical, TR-FRET; HIV-1 gp120 / PG9 antibody interaction; TR-FRET gp120-PG9 antibody binding; inhibition, % at 6.7 µM; 360,000 compounds, 0.43% hits; AID 624416, 2012; in the data active = inhibition above about 8.5%
PKA-R2B activ: activators of PKA-R2B holoenzyme, primary screen, biochemical, fluorescence polarization, Cy5-IP20, human | AID 504700, 2011 | 340,000 compounds, 0.079% hits | activation, % at 11.4 µM | cAMP-dependent protein kinase catalytic subunit beta (Homo sapiens) + cAMP-dependent … | PKA-R2B holoenzyme dissociation; R2B truncated from residue 108, S112A mutant; 0% DMSO only, 100% 113 µM cGMP;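 active = activation above a cutoff set at the mean over all compounds plus 3 SD, cut at about 18% in these data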;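 note: higher means more holoenzyme dissociation and a rise in polarization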
NR2E3 ag-1: NR2E3 agonists in two-hybrid cells, primary screen, cell-based, luminescence, CHO-S, Gal4-NCOR/VP16-NR2E3; luciferase; inhibition of corepressor binding, % at 3.98 µM; AID 602229, 2012; 360,000 compounds, 0.35% hits; Photoreceptor-specific nuclear receptor (Homo sapiens), Q9Y5X4;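 active = inhibition above the mean of all tested compounds plus 3 SD, cut at about 70% in these data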;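 note: 0% = DMSO with NR2E3 transfected cells and 100% = cells lacking NR2E3 construct; higher means lower luciferase signal from less NR2E3 corepressor binding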
Target sequence (Q9Y5X4 whole entry, looked up, the tested form may be a part): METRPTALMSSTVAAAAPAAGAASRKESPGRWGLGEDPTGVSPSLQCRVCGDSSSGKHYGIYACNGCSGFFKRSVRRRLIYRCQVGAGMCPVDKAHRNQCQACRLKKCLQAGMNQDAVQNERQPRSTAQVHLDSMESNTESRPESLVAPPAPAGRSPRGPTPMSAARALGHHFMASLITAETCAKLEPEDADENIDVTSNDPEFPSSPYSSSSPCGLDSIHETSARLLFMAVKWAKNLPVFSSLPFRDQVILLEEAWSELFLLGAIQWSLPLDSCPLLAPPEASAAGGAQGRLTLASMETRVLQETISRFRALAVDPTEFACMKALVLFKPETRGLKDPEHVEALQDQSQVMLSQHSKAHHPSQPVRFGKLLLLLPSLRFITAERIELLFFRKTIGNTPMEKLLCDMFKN
Rev-erbA mod: modulators of Rev-erb alpha DNA binding, primary screen, biochemical, FITC-DNA, fluorescence polarization, uHTS; Rev-erbα–FITC-DNA binding, 90 min; Nuclear receptor subfamily 1 group D member 1 (Homo sapiens), P20393; AID 1259318, 2017; 370,000 compounds, 0.79% hits; activity, % at 10 µM;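 active = activity above about 14%, limit read from the data; passing the limit was not always enough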;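 note: 0% = DMSO wells with 35 nM protein and 100% = DMSO wells with 750 nM protein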
NR2E3 ag-2: inhibitors of NR2E3-RetCOR corepressor binding, primary screen, NR2E3 agonist project, biochemical, TR-FRET, GST-NR2E3, biotin-RetCOR; inhibition of corepressor binding, % at 4.78 µM; 320,000 compounds, 0.12% hits; Photoreceptor-specific nuclear receptor (Homo sapiens), Q9Y5X4; 1536-well;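 active = percent inhibition above the cutoff of mean plus 3 SD of all tested compounds, set per screening campaign, cut at about 20% in these data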;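 note: 0% = DMSO wells and 100% = biotin wells as full block of FRET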
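Material: NR2E3–RetCOR corepressor complex / Incubation: Compound–protein incubation for 5 h at 4 °C / Dosing: compound at 4.8 µM, single dose / Detection: time-resolved FRET / Benchmarks: high control biotin, low control 0.6% DMSO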
PKA-R1A act: activators of PKA-R1A holoenzyme, primary screen, biochemical, fluorescence polarization, Cy5-IP20, bovine R1A, mouse PKAc | cAMP-dependent protein kinase type I-alpha regulatory subunit (Bos taurus) + … | PKA-R1A dissociation; scaled: DMSO 0%, 113 µM cGMP 100% | activation, % at 11.4 µM | 340,000 compounds, 0.083% hits;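 active = percent activation above the mean of all tested compounds plus 3 SD, cut at about 19% in these data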;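 note: higher means more PKAc released from R1A so a rise in polarization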
Rev-erbA confirm: modulators of Rev-erb alpha DNA binding, confirmation, biochemical, FITC-DNA, fluorescence polarization, single point. 90 min. 3,000 compounds, 61% hits. activation, % at 25 µM. AID 1259319, 2017. shares compounds with Rev-erbA mod;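 active = activation at or above a set limit, or at least 3 SD above the negative control mean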;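 note: 0% = 35 nM protein with DMSO and 100% = 750 nM protein high control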
An asterisk follows results filed as active; nt = no result shown. Only some compounds are listed: those with a hit (about 1.6% of all), similar ones and a draw of the others.

SMILES | PG9 binder | PKA-R2B activ | NR2E3 ag-1 | Rev-erbA mod | NR2E3 ag-2 | PKA-R1A act | Rev-erbA confirm
O=C(Nc1nc2ccccc2n1Cc1ccc(Cl)cc1)c1ccco1 | -0.6 | 3.3 | -4.7 | 27.7* | -2.8 | -9.2 | 6.9
CCOC(=O)C1CCN(S(=O)(=O)c2ccc(-c3ccc(=O)[nH]n3)o2)CC1 | -1.1 | -1.2 | -30.6 | 5.7 | 0.6 | 8.6 | nt
C#CCN1C(C(=O)OC)CN(CCCCCC)CCS1(=O)=O (configuration not stated) | nt | nt | nt | -3.1 | nt | nt | nt
O=C(Cn1cc(C(F)(F)F)cc(Cl)c1=O)Nc1cc(Cl)cc(Cl)c1 | 4.5 | -6.4 | 8.3 | 58.6* | 2.3 | -12.7 | 26.8*
CCOc1ccc(-c2csc(NC(=O)c3cccc(N4C(=O)CCC4=O)c3)n2)cc1 | 1.2 | -2.4 | -5.3 | 24.2* | 0.5 | -11.7 | 14.3*
Cn1c(N)c(C(=O)COC(=O)C2(c3ccccc3F)CCCC2)c(=O)n(C)c1=O | -0.6 | -4.1 | 2.0 | 18.6* | 0.6 | -8.3 | -4.0
CCc1nnc(NC(=O)CSc2nnc(-c3ccccc3NC(=O)c3ccccc3)o2)s1 | 0.5 | 3.9 | 3.2 | 28.0* | 2.3 | -10.3 | 7.5
CC(C)c1cc(C(=O)OCC(=O)NC(=O)NCc2ccco2)c(O)c(C(C)C)c1 | -2.4 | -2.4 | -7.1 | 16.1* | -3.7 | -14.5 | 5.6
CCSc1nc(N)c(C#N)c(-c2ccccc2Cl)c1C#N | -0.9 | 3.9 | -8.9 | 24.9* | 2.1 | -6.9 | 22.3*
Cc1nc(SCC(=O)NCC2CCCO2)c2oc3ccccc3c2n1 (configuration not stated) | -4.2 | 0.0 | 12.2 | -3.1 | 2.9 | 7.4 | nt
CCC[C@H]1[C@@H](OC(=O)NC(CC)CC)CC[C@@]23CCCN2C(=O)CCC[C@@H]13 | nt | nt | nt | 0.9 | nt | nt | nt
Cc1cc(-n2c(=O)[nH]c(=O)n(C)c2=O)ccc1Oc1ccc(S(=O)(=O)C(F)(F)F)cc1 | nt | nt | nt | 1.1 | nt | nt | nt
CC(=O)Nc1sc(C)c(C)c1C(=O)OCC(=O)NCc1ccc(Cl)cc1 | 7.8 | -5.5 | 15.0 | 23.9* | -2.4 | 2.7 | 8.5
O=C(Nc1ccc2c(c1)OCO2)OC1CCC12CCCCC2 (configuration not stated) | nt | nt | nt | 0.1 | nt | nt | nt
COc1ccccc1C=C(C(=O)c1ccccc1)c1ccccc1 | -2.5 | nt | 13.5 | 18.1* | nt | nt | 5.5
COC(=O)[C@]12C[C@H](CC(=O)N3CCN(C(=O)c4ccco4)CC3)C(=O)N(Cc3ccco3)C1=C[C@H](C(C)C)O[C@@H]2C1CC1 | nt | nt | nt | 4.2 | nt | nt | nt
CN1CCN(C2=CC3=CC(=C(C#N)C#N)CCC3CC2)CC1 (configuration not stated) | nt | -3.4 | -14.3 | nt | nt | -11.7 | nt
COc1ccc2ccccc2c1C=NNC(=O)c1cc(-c2ccc(C)c(C)c2)n[nH]1 | nt | nt | nt | -16.0 | nt | nt | nt
C[C@@H]1O[C@@H](n2c3ccc(Cl)cc3c3ccc4c5cc(Cl)ccc5[nH]c4c32)[C@H](O)[C@H](O)[C@H]1O | nt | nt | nt | 9.8 | nt | nt | nt
COc1ccc2c(c1)c(=O)oc1c(C)c(OCC(=O)N3CCc4ccccc4C3)ccc12 | 1.5 | -2.0 | 5.0 | 20.0* | -0.2 | -4.9 | -10.4
COc1ccc(N=Nc2nc(-c3ccccc3)c(-c3ccccc3)[nH]2)cc1 | -3.0 | -10.4 | -10.5 | 9.5 | -2.4 | -4.8 | nt
CC(C)CN1CN2Cc3cc(F)ccc3C2CS1(=O)=O (configuration not stated) | nt | nt | nt | -1.5 | nt | nt | nt

Screening data deposited in PubChem by several laboratories.
